From ChEMBL document CHEMBL1667760, “Synthesis and biological evaluation of 3,5-diaryl isoxazoline/isoxazole linked 2,3-dihydroquinazolinone hybrids as anticancer agents” (2011)
Activity calls are given as the source filed them. The rule behind the calls is not given here.

Columns and labels:
K562 = experiment: Cytotoxicity against human K562 cells after 48 hrs by sulforhodamine B assay; assay type: functional; conditions: K562, 48 h
Procedure, shortened: (§1)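 Run by the NCI 60-cell-line screen. A one-dose pre-test was done first, followed by the main test over a 5-log dose range (10^-4 to 10^-8 M). Results are reported as log molar GI50 (50% net growth inhibition), TGI (total growth inhibition) and LC50 (50% net cell death), with mean-graph midpoints across all lines.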

MOLT-4 = experiment: Cytotoxicity against human MOLT4 cells after 48 hrs by sulforhodamine B assay; assay type: functional; conditions: MOLT-4, 48 h; procedure, shortened: as §1
[1] = Cytotoxicity against human […] cells after 48 hrs by sulforhodamine B assay; assay type: functional; procedure, shortened: as §1
HOP-92 = experiment: Cytotoxicity against human HOP92 cells after 48 hrs by sulforhodamine B assay; assay type: functional; conditions: HOP-92, 48 h; procedure, shortened: as §1
NCI-H23 = experiment: Cytotoxicity against human NCI-H23 cells after 48 hrs by sulforhodamine B assay; assay type: functional; conditions: NCI-H23, 48 h; procedure, shortened: as §1
NCI-H322M = experiment: Cytotoxicity against human NCI-H322M cells after 48 hrs by sulforhodamine B assay; assay type: functional; procedure, shortened: as §1
NCI-H522 = experiment: Cytotoxicity against human NCI-H522 cells after 48 hrs by sulforhodamine B assay; assay type: functional; conditions: NCI-H522, 48 h; procedure, shortened: as §1
COLO 205 = experiment: Cytotoxicity against human COLO205 cells after 48 hrs by sulforhodamine B assay; assay type: functional; conditions: COLO 205, 48 h; procedure, shortened: as §1
HCT-15 = experiment: Cytotoxicity against human HCT15 cells after 48 hrs by sulforhodamine B assay; assay type: functional; conditions: HCT-15, 48 h; procedure, shortened: as §1
DU-145 = experiment: Cytotoxicity against human DU145 cells after 48 hrs by sulforhodamine B assay; assay type: functional; conditions: DU-145, 48 h; procedure, shortened: as §1
SF-268 = experiment: Cytotoxicity against human SF268 cells after 48 hrs by sulforhodamine B assay; assay type: functional; conditions: SF-268, 48 h; procedure, shortened: as §1
SF-295 = experiment: Cytotoxicity against human SF295 cells after 48 hrs by sulforhodamine B assay; assay type: functional; conditions: SF-295, 48 h; procedure, shortened: as §1
SF-539 = experiment: Cytotoxicity against human SF539 cells after 48 hrs by sulforhodamine B assay; assay type: functional; conditions: SF-539, 48 h; procedure, shortened: as §1
SNB-75 = experiment: Cytotoxicity against human SNB75 cells after 48 hrs by sulforhodamine B assay; assay type: functional; conditions: SNB-75, 48 h
Procedure, shortened: (§2)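 NCI 60-cell-line panel screen of human tumor lines: a one-dose pre-test, then the main test over a 5-log range (10^-4–10^-8 M). GI50, TGI and LC50 are reported as log molar concentrations for 50% net growth inhibition, total growth inhibition and 50% net cell death. Mean graph midpoints are also calculated.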

U-251 = experiment: Cytotoxicity against human U251 cells after 48 hrs by sulforhodamine B assay; assay type: functional; conditions: U-251, 48 h; procedure, shortened: as §2
LOX IMVI = experiment: Cytotoxicity against human LOXIMVI cells after 48 hrs by sulforhodamine B assay; assay type: functional; procedure, shortened: as §1
SK-MEL-5 = experiment: Cytotoxicity against human SK-MEL-5 cells after 48 hrs by sulforhodamine B assay; assay type: functional; conditions: SK-MEL-5, 48 h; procedure, shortened: as §1
UACC-62 = experiment: Cytotoxicity against human UACC62 cells after 48 hrs by sulforhodamine B assay; assay type: functional; conditions: UACC-62, 48 h; procedure, shortened: as §2
OVCAR-4 = experiment: Cytotoxicity against human OVCAR4 cells after 48 hrs by sulforhodamine B assay; assay type: functional; conditions: OVCAR-4, 48 h; procedure, shortened: as §1
NCI/ADR-RES = experiment: Cytotoxicity against human NCI/ADR-RES cells after 48 hrs by sulforhodamine B assay; assay type: functional; procedure, shortened: as §1
ACHN = experiment: Cytotoxicity against human ACHN cells after 48 hrs by sulforhodamine B assay; assay type: functional; procedure, shortened: as §1
TK-10 = experiment: Cytotoxicity against human TK10 cells after 48 hrs by sulforhodamine B assay; assay type: functional; conditions: TK-10, 48 h; procedure, shortened: as §2
UO-31 = experiment: Cytotoxicity against human UO31 cells after 48 hrs by sulforhodamine B assay; assay type: functional; conditions: UO-31, 48 h; procedure, shortened: as §2
MDA-MB-231 = experiment: Cytotoxicity against human MDA-MB-231 cells after 48 hrs by sulforhodamine B assay; assay type: functional; conditions: MDA-MB-231, 48 h; procedure, shortened: as §1
MCF7 [2] = experiment: Cell cycle arrest in human MCF7 cells assessed as accumulation at G1 phase at 5 uM after 24 hrs using propidium iodide staining by flow cytometry relative to control; assay type: functional
Procedure, shortened: (§3)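 MCF-7 cells were seeded at 5×10^5 per 60 mm dish and grown 24 h. They were then exposed to 5 uM compound for a further 24 h, with untreated control cells alongside. Cells were trypsinised, fixed in ice-cold 70% ethanol (4 °C, 30 min), treated with 1 mg/ml RNase A (37 °C, 30 min) and stained with propidium iodide/citrate/Triton solution. DNA content was read by flow cytometry on 20,000 events.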

MCF7 [3] = experiment: Cell cycle arrest in human MCF7 cells assessed as accumulation at S phase at 5 uM after 24 hrs using propidium iodide staining by flow cytometry relative to control; assay type: functional; procedure, shortened: as §3
MCF7 [4] = experiment: Cell cycle arrest in human MCF7 cells assessed as accumulation at G2/M phase at 5 uM after 24 hrs using propidium iodide staining by flow cytometry relative to control; assay type: functional; procedure, shortened: as §3
MCF7 [5] = experiment: Induction of apoptosis in human MCF7 cells assessed as increase of cleaved PARP level at 5 uM after 24 hrs by Western blotting; assay type: functional, cell-based
Procedure, shortened: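 MCF-7 cells, kept in DMEM with 10% fetal calf serum at 37 °C under 5% CO2, treated 24 h. Lysis in ice-cold RIPA with protease inhibitors; Bradford quantitation; 30 µg protein per lane on 12% SDS-PAGE, then PVDF. Primary antibodies (1:500) at 4 °C overnight; HRP secondary (1:2000); chemiluminescence detection; β-actin loading control.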

[6] = read-out: pLC50 (the source's name) (converted)

Q: With `COc1cc(C2NC(=O)c3ccccc3N2)ccc1OCCCCCOc1c(OC)cc(C2=NOC(c3cc(OC)c(OC)c(OC)c3)C2)cc1OC` (stereo unspecified) as the compound, how does the GI50 (K562) read?
A: 0.501 µM

Q: What about the CC50 (K562; [6]) of the same compound?
A: > 100 µM

Q: What about the TGI (K562; read-out: pTGI) of the same compound?
A: > 100 µM

Q: What about the GI50 (MOLT-4) of the same compound?
A: 0.479 µM

Q: And the CC50 (MOLT-4; [6])?
A: > 100 µM

Q: And the TGI (MOLT-4; read-out: pTGI)?
A: > 100 µM

Q: What about the GI50 [1] of the same compound?
A: 0.0851 µM

Q: What about the CC50 [1, 6] of the same compound?
A: > 100 µM

Q: And the TGI ([1]; read-out: pTGI (converted))?
A: 2.29 µM

Q: And the GI50 (HOP-92)?
A: 60.3 µM

Q: And the CC50 (HOP-92; [6])?
A: > 100 µM

Q: What about the TGI (HOP-92; read-out: pTGI) of the same compound?
A: > 100 µM

Q: And the GI50 (NCI-H23)?
A: 0.603 µM

Q: And the CC50 (NCI-H23; [6])?
A: > 100 µM

Q: And the TGI (NCI-H23; read-out: pTGI)?
A: > 100 µM

Q: What about the GI50 (NCI-H322M) of the same compound?
A: > 100 µM

Q: And the CC50 (NCI-H322M; [6])?
A: > 100 µM

Q: What about the TGI (NCI-H322M; read-out: pTGI) of the same compound?
A: > 100 µM

Q: What about the GI50 (NCI-H522) of the same compound?
A: 10.7 µM

Q: And the CC50 (NCI-H522; [6])?
A: 93.3 µM

Q: And the TGI (NCI-H522; read-out: pTGI (converted))?
A: 31.6 µM

Q: And the GI50 (COLO 205)?
A: 34.7 µM

Q: And the CC50 (COLO 205; [6])?
A: > 100 µM

Q: What about the TGI (COLO 205; read-out: pTGI) of the same compound?
A: > 100 µM

Q: And the GI50 (HCT-15)?
A: 0.708 µM

Q: What about the CC50 (HCT-15; [6]) of the same compound?
A: > 100 µM

Q: And the TGI (HCT-15; read-out: pTGI)?
A: > 100 µM

Q: What about the GI50 (DU-145) of the same compound?
A: 22.4 µM

Q: What about the CC50 (DU-145; [6]) of the same compound?
A: > 100 µM

Q: What about the TGI (DU-145; read-out: pTGI) of the same compound?
A: > 100 µM

Q: And the GI50 (SF-268)?
A: 21.4 µM

Q: What about the CC50 (SF-268; [6]) of the same compound?
A: > 100 µM

Q: And the TGI (SF-268; read-out: pTGI)?
A: > 100 µM

Q: And the GI50 (SF-295)?
A: 0.398 µM

Q: And the CC50 (SF-295; [6])?
A: > 100 µM

Q: And the TGI (SF-295; read-out: pTGI)?
A: > 100 µM

Q: What about the GI50 (SF-539) of the same compound?
A: 17.8 µM

Q: And the CC50 (SF-539; [6])?
A: > 100 µM

Q: And the TGI (SF-539; read-out: pTGI (converted))?
A: 89.1 µM

Q: What about the GI50 (SNB-75) of the same compound?
A: 11.2 µM

Q: What about the CC50 (SNB-75; [6]) of the same compound?
A: > 100 µM

Q: And the TGI (SNB-75; read-out: pTGI)?
A: > 100 µM

Q: What about the GI50 (U-251) of the same compound?
A: 15.1 µM

Q: What about the CC50 (U-251; [6]) of the same compound?
A: > 100 µM

Q: And the TGI (U-251; read-out: pTGI)?
A: > 100 µM

Q: What about the GI50 (LOX IMVI) of the same compound?
A: 14.1 µM

Q: And the CC50 (LOX IMVI; [6])?
A: > 100 µM

Q: And the TGI (LOX IMVI; read-out: pTGI)?
A: > 100 µM

Q: And the GI50 (SK-MEL-5)?
A: 0.112 µM

Q: And the CC50 (SK-MEL-5; [6])?
A: 0.933 µM

Q: What about the TGI (SK-MEL-5; read-out: pTGI (converted)) of the same compound?
A: 0.324 µM

Q: What about the GI50 (UACC-62) of the same compound?
A: 0.257 µM

Q: And the CC50 (UACC-62; [6])?
A: > 100 µM

Q: What about the TGI (UACC-62; read-out: pTGI) of the same compound?
A: > 100 µM

Q: What about the GI50 (OVCAR-4) of the same compound?
A: 0.355 µM

Q: What about the CC50 (OVCAR-4; [6]) of the same compound?
A: > 100 µM

Q: What about the TGI (OVCAR-4; read-out: pTGI) of the same compound?
A: > 100 µM

Q: What about the GI50 (NCI/ADR-RES) of the same compound?
A: 15.1 µM

Q: And the CC50 (NCI/ADR-RES; [6])?
A: > 100 µM

Q: What about the TGI (NCI/ADR-RES; read-out: pTGI) of the same compound?
A: > 100 µM

Q: What about the GI50 (ACHN) of the same compound?
A: 0.324 µM

Q: What about the CC50 (ACHN; [6]) of the same compound?
A: > 100 µM

Q: And the TGI (ACHN; read-out: pTGI)?
A: > 100 µM

Q: What about the GI50 (TK-10) of the same compound?
A: > 100 µM

Q: And the CC50 (TK-10; [6])?
A: > 100 µM

Q: What about the TGI (TK-10; read-out: pTGI) of the same compound?
A: > 100 µM

Q: What about the GI50 (UO-31) of the same compound?
A: 10.7 µM

Q: What about the CC50 (UO-31; [6]) of the same compound?
A: > 100 µM

Q: What about the TGI (UO-31; read-out: pTGI) of the same compound?
A: > 100 µM

Q: What about the GI50 (MDA-MB-231) of the same compound?
A: 14.8 µM

Q: What about the CC50 (MDA-MB-231; [6]) of the same compound?
A: > 100 µM

Q: What about the TGI (MDA-MB-231; read-out: pTGI) of the same compound?
A: > 100 µM

Q: And the Activity (MCF7 [2])?
A: 32.15%

Q: What about the Activity (MCF7 [3]) of the same compound?
A: 22.38%

Q: And the Activity (MCF7 [4])?
A: 43.9%

Q: What about the Activity (MCF7 [5]) of the same compound?
A: Active
